Source: ChEMBL document CHEMBL1126763, “Nonpeptide angiotensin II receptor antagonists. Synthesis and biological activity of potential prodrugs of benzimidazole-7-carboxylic acids” (J Med Chem, 1993)

Columns and labels:
Type in all cases: functional, organism-based
Set-up in all cases: dose 0.1 mg/kg
[1] = target: T1, Angiotensin II receptor (Rattus norvegicus) (UniProt P29089+P25095+P35351); experiment: Inhibitory activity on AII (100 ng/kg iv)-induced pressor response after administration at 0.1 mg/kg po in conscious male Sprague-Dawley rats at 2 h.
Method in brief: (§1)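 Conscious male Sprague-Dawley rats received test compounds orally at 0.1 mg/kg. AII (100 ng/kg iv) was given as a pressor challenge at each time point after dosing, and percent inhibition of the pressor response was recorded. Experiments were run in duplicate (n = 2); parent drug and one ester used n = 3. Inhibition may vary by less than 30%.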

[2] = target: T1, Angiotensin II receptor (Rattus norvegicus); experiment: Inhibitory activity on AII (100 ng/kg iv)-induced pressor response after administration at 0.1 mg/kg po in conscious male Sprague-Dawley rats at 5 h.; method in brief: as §1
[3] = target: T1, Angiotensin II receptor (Rattus norvegicus); experiment: Inhibitory activity on AII (100 ng/kg iv)-induced pressor response after administration at 0.1 mg/kg po in conscious male Sprague-Dawley rats at 3 h.; method in brief: as §1
[4] = target: T1, Angiotensin II receptor (Rattus norvegicus); experiment: Inhibitory activity on AII (100 ng/kg iv)-induced pressor response after administration at 0.1 mg/kg po in conscious male Sprague-Dawley rats at 7 h.; method in brief: as §1
[5] = target: T1, Angiotensin II receptor (Rattus norvegicus); experiment: Inhibitory activity on AII (100 ng/kg iv)-induced pressor response at 0.1 mg/kg po in conscious male Sprague-Dawley rats at 1 h.; method in brief: as §1
[6] = target: T1, Angiotensin II receptor (Rattus norvegicus); experiment: Inhibitory activity on AII (100 ng/kg iv)-induced pressor response after administration at 0.1 mg/kg po in conscious male Sprague-Dawley rats at 24 h.; method in brief: as §1
[7] = target: T1, Angiotensin II receptor (Rattus norvegicus); experiment: Inhibitory effect on AII (100 ng/kg iv)-induced pressor response after administration at 0.1 mg/kg po in conscious male Sprague-Dawley rats at 0.5 h.; method in brief: as §1

SMILES: CCOc1nc2cccc(C(=O)OCOC(=O)OCC3CC3)c2n1Cc1ccc(-c2ccccc2-c2nn[nH]n2)cc1
- inhibition [1]: 57%
- inhibition [2]: 44%
- inhibition [3]: 58%
- inhibition [4]: 30%
- inhibition [5]: 49%
- inhibition [6]: 22%
- inhibition [7]: 10%

SMILES: CCCCc1nc(Cl)c(CO)n1Cc1ccc(-c2ccccc2-c2nnn[nH]2)cc1
- inhibition [1]: 12%
- inhibition [2]: 35%
- inhibition [3]: 21%
- inhibition [4]: 34%
- inhibition [5]: 1%
- inhibition [6]: 17%
- inhibition [7]: 5%

SMILES: CCOc1nc2cccc(C(=O)OC(C)OC(=O)OC(CC)CC)c2n1Cc1ccc(-c2ccccc2-c2nn[nH]n2)cc1 (stereo not drawn)
- inhibition [1]: 86%
- inhibition [2]: 63%
- inhibition [3]: 84%
- inhibition [4]: 53%
- inhibition [5]: 72%
- inhibition [6]: 13%
- inhibition [7]: 16%

SMILES: CCOc1nc2cccc(C(=O)OCc3oc(=O)oc3C)c2n1Cc1ccc(-c2ccccc2-c2nn[nH]n2)cc1
- inhibition [1]: 87%
- inhibition [2]: 70%
- inhibition [3]: 85%
- inhibition [4]: 44%
- inhibition [5]: 83%
- inhibition [6]: 6%
- inhibition [7]: 49%

SMILES: CCOC(=O)OC(C)OC(=O)c1cccc2nc(OCC)n(Cc3ccc(-c4ccccc4-c4nn[nH]n4)cc3)c12 (stereo not drawn)
- inhibition [1]: 95%
- inhibition [2]: 81%
- inhibition [3]: 89%
- inhibition [4]: 71%
- inhibition [5]: 87%
- inhibition [6]: 7%
- inhibition [7]: 74%

SMILES: CCCCc1nc2cccc(C(=O)OC(C)OC(=O)OC3CCCCC3)c2n1Cc1ccc(-c2ccccc2-c2nn[nH]n2)cc1 (stereo not drawn)
- inhibition [1]: 84%
- inhibition [2]: 78%
- inhibition [3]: 81%
- inhibition [4]: 79%
- inhibition [5]: 85%
- inhibition [6]: 47%
- inhibition [7]: 58%

SMILES: CCOc1nc2cccc(C(=O)OCOC(=O)OC3CCCCC3)c2n1Cc1ccc(-c2ccccc2-c2nn[nH]n2)cc1
- inhibition [1]: 4%
- inhibition [2]: 53%
- inhibition [3]: 15%
- inhibition [4]: 54%
- inhibition [5]: -3%
- inhibition [6]: 11%
- inhibition [7]: 1%

SMILES: CCOc1nc2cccc(C(=O)OC(C)OC(=O)OC3CCC3)c2n1Cc1ccc(-c2ccccc2-c2nn[nH]n2)cc1 (stereo not drawn)
- inhibition [1]: 86%
- inhibition [2]: 79%
- inhibition [3]: 83%
- inhibition [4]: 60%
- inhibition [5]: 77%
- inhibition [6]: 25%
- inhibition [7]: 35%

SMILES: CCCCc1nc2cccc(C(=O)OC(C)OC(=O)OCC)c2n1Cc1ccc(-c2ccccc2-c2nn[nH]n2)cc1 (stereo not drawn)
- inhibition [1]: 84%
- inhibition [2]: 81%
- inhibition [3]: 89%
- inhibition [4]: 75%
- inhibition [5]: 89%
- inhibition [6]: 61%
- inhibition [7]: 64%

SMILES: CCOc1nc2cccc(C(=O)OCOC(=O)C3CCCCC3)c2n1Cc1ccc(-c2ccccc2-c2nn[nH]n2)cc1
- inhibition [1]: 76%
- inhibition [2]: 89%
- inhibition [3]: 85%
- inhibition [4]: 80%
- inhibition [5]: 5%
- inhibition [6]: 14%
- inhibition [7]: 0%

SMILES: CCCC(=O)OCOC(=O)c1cccc2nc(OCC)n(Cc3ccc(-c4ccccc4-c4nn[nH]n4)cc3)c12
- inhibition [1]: 78%
- inhibition [2]: 54%
- inhibition [3]: 67%
- inhibition [4]: 48%
- inhibition [5]: 84%
- inhibition [6]: 6%
- inhibition [7]: 100%

SMILES: CCOc1nc2cccc(C(=O)OC(C)OC(=O)OC3CCCCC3)c2n1Cc1ccc(-c2ccccc2-c2nn[nH]n2)cc1 (stereo not drawn)
- inhibition [1]: 80%
- inhibition [2]: 82%
- inhibition [3]: 87%
- inhibition [4]: 75%
- inhibition [5]: 76%
- inhibition [6]: 36%
- inhibition [7]: 38%

SMILES: CCOc1nc2cccc(C(=O)OCOC(=O)c3ccccc3)c2n1Cc1ccc(-c2ccccc2-c2nn[nH]n2)cc1
- inhibition [1]: 23%
- inhibition [2]: 67%
- inhibition [3]: 56%
- inhibition [4]: 76%
- inhibition [5]: -2%
- inhibition [6]: 6%
- inhibition [7]: -4%

SMILES: CCOc1nc2cccc(C(=O)OC(C)OC(C)=O)c2n1Cc1ccc(-c2ccccc2-c2nn[nH]n2)cc1 (stereo not drawn)
- inhibition [1]: 92%
- inhibition [2]: 84%
- inhibition [3]: 86%
- inhibition [4]: 75%
- inhibition [5]: 90%
- inhibition [6]: 28%
- inhibition [7]: 86%

SMILES: CCOc1nc2cccc(C(=O)OCOC(=O)OC(C)C)c2n1Cc1ccc(-c2ccccc2-c2nn[nH]n2)cc1
- inhibition [1]: 79%
- inhibition [2]: 68%
- inhibition [3]: 72%
- inhibition [4]: 57%
- inhibition [5]: 55%
- inhibition [6]: 28%
- inhibition [7]: 23%

SMILES: CCOc1nc2cccc(C(=O)OCOC(=O)/C=C/c3ccccc3)c2n1Cc1ccc(-c2ccccc2-c2nn[nH]n2)cc1
- inhibition [1]: 80%
- inhibition [2]: 61%
- inhibition [3]: 80%
- inhibition [4]: 64%
- inhibition [5]: 36%
- inhibition [6]: 3%
- inhibition [7]: -3%

SMILES: CCOc1nc2cccc(C(=O)O)c2n1Cc1ccc(-c2ccccc2-c2nnn[nH]2)cc1
- inhibition [1]: 51%
- inhibition [2]: 85%
- inhibition [3]: 67%
- inhibition [5]: 24%
- inhibition [6]: 43%
- inhibition [7]: 7%

SMILES: CCOc1nc2cccc(C(=O)OCOC(C)=O)c2n1Cc1ccc(-c2ccccc2-c2nn[nH]n2)cc1
- inhibition [1]: 79%
- inhibition [2]: 72%
- inhibition [3]: 78%
- inhibition [4]: 59%
- inhibition [5]: 84%
- inhibition [6]: 23%
- inhibition [7]: 66%

SMILES: CCOc1nc2cccc(C(=O)OCOC(=O)OC3CCCC3)c2n1Cc1ccc(-c2ccccc2-c2nn[nH]n2)cc1
- inhibition [1]: 55%
- inhibition [2]: 77%
- inhibition [3]: 68%
- inhibition [4]: 64%
- inhibition [5]: 14%
- inhibition [6]: 14%
- inhibition [7]: 5%

SMILES: CCOc1nc2cccc(C(=O)OC(C)OC(=O)OC(C)C)c2n1Cc1ccc(-c2ccccc2-c2nn[nH]n2)cc1 (stereo not drawn)
- inhibition [1]: 84%
- inhibition [2]: 80%
- inhibition [3]: 79%
- inhibition [4]: 67%
- inhibition [5]: 91%
- inhibition [6]: 12%
- inhibition [7]: 70%

SMILES: CCOc1nc2cccc(C(=O)OCOC(=O)C3CCCC3)c2n1Cc1ccc(-c2ccccc2-c2nn[nH]n2)cc1
- inhibition [1]: 61%
- inhibition [2]: 62%
- inhibition [3]: 65%
- inhibition [4]: 54%
- inhibition [5]: 31%
- inhibition [6]: 9%
- inhibition [7]: 7%

SMILES: CCOc1nc2cccc(C(=O)OCOC(=O)C(C)C)c2n1Cc1ccc(-c2ccccc2-c2nn[nH]n2)cc1
- inhibition [1]: 56%
- inhibition [2]: 44%
- inhibition [3]: 52%
- inhibition [4]: 20%
- inhibition [5]: 40%
- inhibition [6]: 6%
- inhibition [7]: 80%

SMILES: CCOc1nc2cccc(C(=O)OCOC(=O)CC)c2n1Cc1ccc(-c2ccccc2-c2nn[nH]n2)cc1
- inhibition [1]: 60%
- inhibition [2]: 38%
- inhibition [3]: 60%
- inhibition [4]: 31%
- inhibition [5]: 76%
- inhibition [6]: -4%
- inhibition [7]: 76%

SMILES: CCCCc1nc2cccc(C(=O)OCc3oc(=O)oc3C)c2n1Cc1ccc(-c2ccccc2-c2nn[nH]n2)cc1
- inhibition [1]: 81%
- inhibition [2]: 75%
- inhibition [3]: 88%
- inhibition [4]: 77%
- inhibition [5]: 63%
- inhibition [6]: 55%
- inhibition [7]: 32%

SMILES: CCCCc1nc2cccc(C(=O)OCc3ccncc3)c2n1Cc1ccc(-c2ccccc2-c2nn[nH]n2)cc1
- inhibition [1]: 18%
- inhibition [2]: 18%
- inhibition [3]: 16%
- inhibition [4]: 8%
- inhibition [5]: 16%
- inhibition [7]: 4%
